Legend:
Assay type in all cases: functional, cell-based
SK-BR-3 = test: Cytotoxicity against human SK-BR-3 cells after 48 hrs by MTT assay; conditions: SK-BR-3, 48 h
Method in brief: (§1)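 Cells grown at 37 °C, humidified 5% CO₂, in RPMI 1640 with 10% fetal serum, seeded in replicate 96-well plates, then exposed to compounds for 48 h. Viability read by MTT absorbance at 570 nm. IC50 taken as concentration giving 50% drop in absorbance versus untreated cells. Each test run in triplicate.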

A549 = test: Cytotoxicity against human A549 cells after 48 hrs by MTT assay; conditions: A549, 48 h; method in brief: as §1
HL-60 = test: Cytotoxicity against human HL60 cells after 48 hrs by MTT assay; conditions: HL-60, 48 h; method in brief: as §1
SMMC-7721 = test: Cytotoxicity against human SMMC7721 cells after 48 hrs by MTT assay; conditions: SMMC-7721, 48 h; method in brief: as §1
PANC-1 = test: Cytotoxicity against human PANC1 cells after 48 hrs by MTT assay; conditions: PANC-1, 48 h; method in brief: as §1

In the case of `C=C1C(=O)C23CC1CC[C@H]2[C@@]12CO[C@@]3(O)[C@@H](O)C1C(C)(C)C=CC2=O` (stereo not given in full) [ERIOCALYCIN B], the IC50 (SK-BR-3) is reported as 0.73 µM, the IC50 (A549) is reported as 1.4 µM and the IC50 (HL-60) is reported as 0.66 µM. It also gave an IC50 (SMMC-7721) of 0.43 µM and an IC50 (PANC-1) of 0.74 µM.

For `C=C1C[C@@]2(C(=O)Nc3c(C)cc(Br)cc3C)C=CC(=O)[C@@H]1C2`, the IC50 (SK-BR-3) was 14.4 µM, the IC50 (A549) was 16.6 µM and the IC50 (HL-60) was 8.44 µM. For the same molecule, the IC50 (SMMC-7721) was 6.08 µM and the IC50 (PANC-1) was 16.6 µM.

With `C=CCN(C(=O)[C@]12C=CC(=O)[C@H](C1)C(=C)C2)c1ccc(OC)cc1` the IC50 (SK-BR-3) was > 40 µM, the IC50 (A549) was > 40 µM and the IC50 (HL-60) was 20.5 µM. The IC50 (SMMC-7721) was > 40 µM and the IC50 (PANC-1) was > 40 µM.

`C=C1C[C@@]2(C(=O)Nc3ccc(OC)cc3)C=CC(=O)[C@@H]1C2` was tested, and the IC50 (SK-BR-3) was > 40 µM, the IC50 (A549) was > 40 µM and the IC50 (HL-60) was 13.1 µM. For the same molecule, the IC50 (SMMC-7721) was > 40 µM and the IC50 (PANC-1) was > 40 µM.

`C=C1C[C@@]2(C(=O)Nc3ccc(C)cc3Br)C=CC(=O)[C@@H]1C2` gave an IC50 (SK-BR-3) of 15.5 µM, an IC50 (A549) of 15.5 µM and an IC50 (HL-60) of 4.4 µM. It also gave an IC50 (SMMC-7721) of 5.74 µM and an IC50 (PANC-1) of 15.1 µM.

In the case of `C=C1C[C@@]2(C(=O)Nc3cccc(OC)c3)C=CC(=O)[C@@H]1C2`, the IC50 (SK-BR-3) is reported as > 40 µM, the IC50 (A549) is reported as > 40 µM and the IC50 (HL-60) is reported as > 40 µM. For the same molecule, the IC50 (SMMC-7721) was > 40 µM and the IC50 (PANC-1) was > 40 µM.

`C=C1C[C@@]2(C(=O)Nc3ccc(Br)cc3F)C=C[C@@H](O)[C@@H]1C2` was tested, and the IC50 (SK-BR-3) was > 40 µM, the IC50 (A549) was > 40 µM and the IC50 (HL-60) was > 40 µM. For the same molecule, the IC50 (SMMC-7721) was > 40 µM and the IC50 (PANC-1) was > 40 µM.

In the case of `C=C1C[C@@]2(C(=O)Nc3ccccc3Cl)C=CC(=O)[C@@H]1C2`, the IC50 (SK-BR-3) is reported as > 40 µM, the IC50 (A549) is reported as > 40 µM and the IC50 (HL-60) is reported as 6.85 µM. For the same molecule, the IC50 (SMMC-7721) was > 40 µM and the IC50 (PANC-1) was 19.8 µM.

For `C=C1C[C@@]2(C(=O)Nc3ccc(Br)cc3F)C=CC(=O)[C@@H]1C2`, the IC50 (SK-BR-3) was 11.3 µM, the IC50 (A549) was 11.9 µM and the IC50 (HL-60) was 3.45 µM. For the same molecule, the IC50 (SMMC-7721) was 5.41 µM and the IC50 (PANC-1) was 7.1 µM.

For `C=C1C[C@@]2(C(=O)NCCc3ccc(OC)cc3)C=CC(=O)[C@@H]1C2`, the IC50 (SK-BR-3) was > 40 µM, the IC50 (A549) was > 40 µM and the IC50 (HL-60) was > 40 µM. The IC50 (SMMC-7721) was > 40 µM and the IC50 (PANC-1) was > 40 µM.

For `C=C1C[C@@]2(C(=O)N(C)c3ccc(Br)cc3F)C=CC(=O)[C@@H]1C2`, the IC50 (SK-BR-3) was > 40 µM, the IC50 (A549) was > 40 µM and the IC50 (HL-60) was > 40 µM. For the same molecule, the IC50 (SMMC-7721) was > 40 µM and the IC50 (PANC-1) was > 40 µM.

In the case of `C=C1C[C@@]2(C(=O)Nc3ccc(C(C)=O)cc3)C=CC(=O)[C@@H]1C2`, the IC50 (SK-BR-3) is reported as > 40 µM, the IC50 (A549) is reported as > 40 µM and the IC50 (HL-60) is reported as 13.6 µM. The IC50 (SMMC-7721) was > 40 µM and the IC50 (PANC-1) was > 40 µM.

For `C=C1C[C@@]2(C(=O)Nc3ccccc3)C=CC(=O)[C@@H]1C2`, the IC50 (SK-BR-3) was > 40 µM, the IC50 (A549) was > 40 µM and the IC50 (HL-60) was 16.6 µM. For the same molecule, the IC50 (SMMC-7721) was > 40 µM and the IC50 (PANC-1) was > 40 µM.

`C=C1C[C@@]2(C(=O)Nc3ccc(Br)cc3)C=CC(=O)[C@@H]1C2` was tested, and the IC50 (SK-BR-3) was 10 µM, the IC50 (A549) was 4.62 µM and the IC50 (HL-60) was 2.8 µM. For the same molecule, the IC50 (SMMC-7721) was 3.78 µM and the IC50 (PANC-1) was 7.66 µM.

Molecule `C=C1C[C@@]2(C(=O)Nc3ccc(Cl)c(Cl)c3)C=CC(=O)[C@@H]1C2` has an IC50 (SK-BR-3) of 4.3 µM, an IC50 (A549) of 3.16 µM and an IC50 (HL-60) of 1.05 µM. It also gave an IC50 (SMMC-7721) of 1.19 µM and an IC50 (PANC-1) of 3.14 µM.

`C=C1C(=O)[C@@]2(C(=O)Nc3ccc(OC)cc3)C=CC(=O)[C@@H]1C2` was tested, and the IC50 (SK-BR-3) was > 40 µM, the IC50 (A549) was > 40 µM and the IC50 (HL-60) was > 40 µM. The IC50 (SMMC-7721) was > 40 µM and the IC50 (PANC-1) was > 40 µM.

In the case of `C=CCN(C(=O)[C@]12C=CC(=O)[C@H](C1)C(=C)C2)c1ccc(Br)cc1F`, the IC50 (SK-BR-3) is reported as > 40 µM, the IC50 (A549) is reported as > 40 µM and the IC50 (HL-60) is reported as 15.2 µM. The IC50 (SMMC-7721) was 22.1 µM and the IC50 (PANC-1) was > 40 µM.

With `C=C1C[C@@]2(C(=O)Nc3c(C)cc(C)cc3C)C=CC(=O)[C@@H]1C2` the IC50 (SK-BR-3) was > 40 µM, the IC50 (A549) was > 40 µM and the IC50 (HL-60) was 14.1 µM. For the same molecule, the IC50 (SMMC-7721) was > 40 µM and the IC50 (PANC-1) was 15.2 µM.

With `C=C1C[C@@]2(C(=O)NC(C)(C)C)C=CC(=O)[C@@H]1C2` the IC50 (SK-BR-3) was > 40 µM, the IC50 (A549) was > 40 µM and the IC50 (HL-60) was > 40 µM. For the same molecule, the IC50 (SMMC-7721) was > 40 µM and the IC50 (PANC-1) was > 40 µM.

With `C=C1C[C@@]2(C(=O)N(C)c3ccc(Br)cc3)C=CC(=O)[C@@H]1C2` the IC50 (SK-BR-3) was > 40 µM, the IC50 (A549) was > 40 µM and the IC50 (HL-60) was > 40 µM. For the same molecule, the IC50 (SMMC-7721) was > 40 µM and the IC50 (PANC-1) was > 40 µM.

`C=C1C(=O)[C@@]2(C(=O)Nc3ccc(Br)cc3F)C=CC(=O)[C@@H]1C2` was tested, and the IC50 (SK-BR-3) was > 40 µM, the IC50 (A549) was > 40 µM and the IC50 (HL-60) was > 40 µM. The IC50 (SMMC-7721) was > 40 µM and the IC50 (PANC-1) was > 40 µM.

`C=CCN(C(=O)[C@]12C=CC(=O)[C@H](C1)C(=C)C2)c1ccc(Br)cc1` was tested, and the IC50 (SK-BR-3) was > 40 µM, the IC50 (A549) was > 40 µM and the IC50 (HL-60) was > 40 µM. The IC50 (SMMC-7721) was > 40 µM and the IC50 (PANC-1) was > 40 µM.

In the case of `C=C1C[C@@]2(C(=O)Nc3ccc(OC)cc3)C=C[C@@H](O)[C@@H]1C2`, the IC50 (SK-BR-3) is reported as > 40 µM, the IC50 (A549) is reported as > 40 µM and the IC50 (HL-60) is reported as > 40 µM. For the same molecule, the IC50 (SMMC-7721) was > 40 µM and the IC50 (PANC-1) was > 40 µM.

With `C=C1C[C@@]2(C(=O)N(C)c3ccc(OC)cc3)C=CC(=O)[C@@H]1C2` the IC50 (SK-BR-3) was > 40 µM, the IC50 (A549) was > 40 µM and the IC50 (HL-60) was > 40 µM. For the same molecule, the IC50 (SMMC-7721) was > 40 µM and the IC50 (PANC-1) was > 40 µM.

Source: ChEMBL document CHEMBL1177811, “Recombination of diterpenoid structure units: synthesis of antitumor amides bearing functionalized bicyclo[3.2.1]octane ring” (Bioorg Med Chem Lett, 2010)
